Results: ChEMBL document CHEMBL1817564, “Recognition of HIV TAR RNA by triazole linked neomycin dimers” (Bioorg Med Chem Lett, 2011)
Active and inactive are the calls of the source. The calls are words filed in the database; no cut-off is given here.

Columns and labels:
[1] = tested on: Nucleic Acid; test: Binding affinity to HIV1 TAR RNA assessed as melting temperature at HIV1 TAR RNA to compound ratio of 1 at pH 6.8 by UV thermal denaturation assay; format: nucleic-acid assay; details: Human immunodeficiency virus 1
How it was run: (§1)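 UV melting of HIV-1 TAR RNA (1 µM/strand) with ligand at 1 µM (ratio 1) in 100 mM KCl, 10 mM SC, 0.5 mM EDTA, pH 6.8. Tm taken from first-derivative plots of absorbance versus temperature; ΔTm is relative to RNA alone.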

[2] = tested on: Nucleic Acid; test: Binding affinity to HIV1 TAR RNA assessed as change in melting temperature at HIV1 TAR RNA to compound ratio of 1 at pH 6.8 by UV thermal denaturation assay; format: nucleic-acid assay; details: Human immunodeficiency virus 1; how it was run: as §1
[3] = tested on: Nucleic Acid; test: Inhibition of HIV1 TAR RNA; format: nucleic-acid assay, Human immunodeficiency virus 1
[4] = tested on: Nucleic Acid; test: Binding affinity to HIV1 TAR RNA at […] up to 3 by CD Spectroscopy; format: nucleic-acid assay; details: Human immunodeficiency virus 1
How it was run: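 CD titration of HIV TAR RNA with incremental additions of neomycin dimer, covering drug/duplex ratio (rdd) 0 to 3. Read-out is molar ellipticity.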

[5] = tested on: Nucleic Acid; test: Binding affinity to HIV1 TAR RNA assessed as melting temperature at compound to TAR RNA ratio of 2 at pH 6.8 by UV thermal denaturation assay; format: nucleic-acid assay; details: Human immunodeficiency virus 1
How it was run: (§2)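 TAR RNA UV thermal denaturation in 100 mM KCl, 10 mM SC, 0.5 mM EDTA, pH 6.8, with dimer:RNA at 2:1. Tm taken from first-derivative plots.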

[6] = tested on: Nucleic Acid; test: Binding affinity to HIV1 TAR RNA assessed as melting temperature at compound to TAR RNA ratio of 4 at pH 6.8 by UV thermal denaturation assay; format: nucleic-acid assay; details: Human immunodeficiency virus 1
[7] = tested on: Nucleic Acid; test: Binding affinity to HIV1 TAR RNA assessed as change in melting temperature at compound to TAR RNA ratio of 2 at pH 6.8 by UV thermal denaturation assay; format: nucleic-acid assay; details: Human immunodeficiency virus 1; how it was run: as §2
[8] = tested on: Nucleic Acid; test: Binding affinity to HIV1 TAR RNA assessed as change in melting temperature at compound to TAR RNA ratio of 4 at pH 6.8 by UV thermal denaturation assay; format: nucleic-acid assay; details: Human immunodeficiency virus 1

Row | Structure (SMILES) | Tm [1] [°C] | ΔTm [2] [°C] | also measured
1 | NC[C@@H]1O[C@H](O[C@H]2[C@@H](O)[C@H](O[C@@H]3[C@@H](O)[C@H](N)C[C@H](N)[C@H]3O[C@H]3O[C@H](CN)[C@@H](O)[C@H](O)[C@H]3N)O[C@@H]2Cn2cc(CCCCCCc3cn(C[C@H]4O[C@@H](O[C@@H]5[C@@H](O)[C@H](N)C[C@H](N)[C@H]5O[C@H]5O[C@H](CN)[C@@H](O)[C@H](O)[C@H]5N)[C@H](O)[C@@H]4O[C@H]4O[C@@H](CN)[C@@H](O)[C@H](O)[C@H]4N)nn3)nn2)[C@H](N)[C@@H](O)[C@@H]1O | 74.9 | 6.1 | 
2 | NC[C@@H]1O[C@H](O[C@H]2[C@@H](O)[C@H](O[C@@H]3[C@@H](O)[C@H](N)C[C@H](N)[C@H]3O[C@H]3O[C@H](CN)[C@@H](O)[C@H](O)[C@H]3N)O[C@@H]2CO)[C@H](N)[C@@H](O)[C@@H]1O [FRAMYCETIN] | 69.1 | 0.2 | IC50 [3]: 417 nM; Kd [3]: < 1000 nM
3 | NC[C@@H]1O[C@H](O[C@H]2[C@@H](O)[C@H](O[C@@H]3[C@@H](O)[C@H](N)C[C@H](N)[C@H]3O[C@H]3O[C@H](CN)[C@@H](O)[C@H](O)[C@H]3N)O[C@@H]2Cn2cc(Cc3ccc(Cc4cn(C[C@H]5O[C@@H](O[C@@H]6[C@@H](O)[C@H](N)C[C@H](N)[C@H]6O[C@H]6O[C@H](CN)[C@@H](O)[C@H](O)[C@H]6N)[C@H](O)[C@@H]5O[C@H]5O[C@@H](CN)[C@@H](O)[C@H](O)[C@H]5N)nn4)cc3)nn2)[C@H](N)[C@@H](O)[C@@H]1O | 78.5 | 9.6 | 
4 | NC[C@@H]1O[C@H](O[C@H]2[C@@H](O)[C@H](O[C@@H]3[C@@H](O)[C@H](N)C[C@H](N)[C@H]3O[C@H]3O[C@H](CN)[C@@H](O)[C@H](O)[C@H]3N)O[C@@H]2Cn2cc(COCCCCCCCCOCc3cn(C[C@H]4O[C@@H](O[C@@H]5[C@@H](O)[C@H](N)C[C@H](N)[C@H]5O[C@H]5O[C@H](CN)[C@@H](O)[C@H](O)[C@H]5N)[C@H](O)[C@@H]4O[C@H]4O[C@@H](CN)[C@@H](O)[C@H](O)[C@H]4N)nn3)nn2)[C@H](N)[C@@H](O)[C@@H]1O | 74.3 | 5.4 | 
5 | NC[C@@H]1O[C@H](O[C@H]2[C@@H](O)[C@H](O[C@@H]3[C@@H](O)[C@H](N)C[C@H](N)[C@H]3O[C@H]3O[C@H](CN)[C@@H](O)[C@H](O)[C@H]3N)O[C@@H]2Cn2cc(CCCc3cn(C[C@H]4O[C@@H](O[C@@H]5[C@@H](O)[C@H](N)C[C@H](N)[C@H]5O[C@H]5O[C@H](CN)[C@@H](O)[C@H](O)[C@H]5N)[C@H](O)[C@@H]4O[C@H]4O[C@@H](CN)[C@@H](O)[C@H](O)[C@H]4N)nn3)nn2)[C@H](N)[C@@H](O)[C@@H]1O | 78.2 | 9.3 | Tm [5]: 80.4 °C; Tm [6]: 81.3 °C; ΔTm [7]: 11.5 °C; ΔTm [8]: 12.4 °C

More lines, main results first:

Row | Tm [1] [°C] | ΔTm [2] [°C] | Structure (SMILES) | also measured
6 | 76.4 | 7.6 | C/C(CCc1cn(C[C@H]2O[C@@H](O[C@@H]3[C@@H](O)[C@H](N)C[C@H](N)[C@H]3O[C@H]3O[C@H](CN)[C@@H](O)[C@H](O)[C@H]3N)[C@H](O)[C@@H]2O[C@H]2O[C@@H](CN)[C@@H](O)[C@H](O)[C@H]2N)nn1)=C(/C)CCc1cn(C[C@H]2O[C@@H](O[C@@H]3[C@@H](O)[C@H](N)C[C@H](N)[C@H]3O[C@H]3O[C@H](CN)[C@@H](O)[C@H](O)[C@H]3N)[C@H](O)[C@@H]2O[C@H]2O[C@@H](CN)[C@@H](O)[C@H](O)[C@H]2N)nn1 | 
7 | 78.2 | 9.3 | NC[C@@H]1O[C@H](O[C@H]2[C@@H](O)[C@H](O[C@@H]3[C@@H](O)[C@H](N)C[C@H](N)[C@H]3O[C@H]3O[C@H](CN)[C@@H](O)[C@H](O)[C@H]3N)O[C@@H]2Cn2cc(Cc3cccc(Cc4cn(C[C@H]5O[C@@H](O[C@@H]6[C@@H](O)[C@H](N)C[C@H](N)[C@H]6O[C@H]6O[C@H](CN)[C@@H](O)[C@H](O)[C@H]6N)[C@H](O)[C@@H]5O[C@H]5O[C@@H](CN)[C@@H](O)[C@H](O)[C@H]5N)nn4)c3)nn2)[C@H](N)[C@@H](O)[C@@H]1O | 
8 | 72.1 | 3.3 | NC[C@@H]1O[C@H](O[C@H]2[C@@H](O)[C@H](O[C@@H]3[C@@H](O)[C@H](N)C[C@H](N)[C@H]3O[C@H]3O[C@H](CN)[C@@H](O)[C@H](O)[C@H]3N)O[C@@H]2Cn2cc(COCCCCCCCCCCCCOCc3cn(C[C@H]4O[C@@H](O[C@@H]5[C@@H](O)[C@H](N)C[C@H](N)[C@H]5O[C@H]5O[C@H](CN)[C@@H](O)[C@H](O)[C@H]5N)[C@H](O)[C@@H]4O[C@H]4O[C@@H](CN)[C@@H](O)[C@H](O)[C@H]4N)nn3)nn2)[C@H](N)[C@@H](O)[C@@H]1O | 
9 | 77.1 | 8.2 | NC[C@@H]1O[C@H](O[C@H]2[C@@H](O)[C@H](O[C@@H]3[C@@H](O)[C@H](N)C[C@H](N)[C@H]3O[C@H]3O[C@H](CN)[C@@H](O)[C@H](O)[C@H]3N)O[C@@H]2Cn2cc(CCCCc3cn(C[C@H]4O[C@@H](O[C@@H]5[C@@H](O)[C@H](N)C[C@H](N)[C@H]5O[C@H]5O[C@H](CN)[C@@H](O)[C@H](O)[C@H]5N)[C@H](O)[C@@H]4O[C@H]4O[C@@H](CN)[C@@H](O)[C@H](O)[C@H]4N)nn3)nn2)[C@H](N)[C@@H](O)[C@@H]1O | 
10 | 79.1 | 10.2 | NC[C@@H]1O[C@H](O[C@H]2[C@@H](O)[C@H](O[C@@H]3[C@@H](O)[C@H](N)C[C@H](N)[C@H]3O[C@H]3O[C@H](CN)[C@@H](O)[C@H](O)[C@H]3N)O[C@@H]2Cn2cc(COCc3cn(C[C@H]4O[C@@H](O[C@@H]5[C@@H](O)[C@H](N)C[C@H](N)[C@H]5O[C@H]5O[C@H](CN)[C@@H](O)[C@H](O)[C@H]5N)[C@H](O)[C@@H]4O[C@H]4O[C@@H](CN)[C@@H](O)[C@H](O)[C@H]4N)nn3)nn2)[C@H](N)[C@@H](O)[C@@H]1O | Activity [4]: Active
